The source made the active and inactive calls. The calls are words filed in the database; no cut-off is given here.
Key:
Histone deacetylase 1 [1] = target: T1, Histone deacetylase 1 (Homo sapiens, UniProt Q13547); test: Inhibition of full length recombinant human C-terminal FLAG-tagged HDAC1 expressed in sf9 cells preincubated for 5 mins followed by biotinylated H3K9-Ac substrate addition and measured after 60 mins by HTRF assay
[2] = target: T2, Protein deacetylase HDAC6 (Homo sapiens, UniProt Q9UBN7); test: Inhibition of full length recombinant human N-terminal GST-tagged HDAC6 expressed in baculovirus infected sf9 cells preincubated for 5 mins followed by biotinylated H3K9-Ac substrate addition and measured after 60 mins by HTRF assay
T2 sequence (Q9UBN7 whole entry): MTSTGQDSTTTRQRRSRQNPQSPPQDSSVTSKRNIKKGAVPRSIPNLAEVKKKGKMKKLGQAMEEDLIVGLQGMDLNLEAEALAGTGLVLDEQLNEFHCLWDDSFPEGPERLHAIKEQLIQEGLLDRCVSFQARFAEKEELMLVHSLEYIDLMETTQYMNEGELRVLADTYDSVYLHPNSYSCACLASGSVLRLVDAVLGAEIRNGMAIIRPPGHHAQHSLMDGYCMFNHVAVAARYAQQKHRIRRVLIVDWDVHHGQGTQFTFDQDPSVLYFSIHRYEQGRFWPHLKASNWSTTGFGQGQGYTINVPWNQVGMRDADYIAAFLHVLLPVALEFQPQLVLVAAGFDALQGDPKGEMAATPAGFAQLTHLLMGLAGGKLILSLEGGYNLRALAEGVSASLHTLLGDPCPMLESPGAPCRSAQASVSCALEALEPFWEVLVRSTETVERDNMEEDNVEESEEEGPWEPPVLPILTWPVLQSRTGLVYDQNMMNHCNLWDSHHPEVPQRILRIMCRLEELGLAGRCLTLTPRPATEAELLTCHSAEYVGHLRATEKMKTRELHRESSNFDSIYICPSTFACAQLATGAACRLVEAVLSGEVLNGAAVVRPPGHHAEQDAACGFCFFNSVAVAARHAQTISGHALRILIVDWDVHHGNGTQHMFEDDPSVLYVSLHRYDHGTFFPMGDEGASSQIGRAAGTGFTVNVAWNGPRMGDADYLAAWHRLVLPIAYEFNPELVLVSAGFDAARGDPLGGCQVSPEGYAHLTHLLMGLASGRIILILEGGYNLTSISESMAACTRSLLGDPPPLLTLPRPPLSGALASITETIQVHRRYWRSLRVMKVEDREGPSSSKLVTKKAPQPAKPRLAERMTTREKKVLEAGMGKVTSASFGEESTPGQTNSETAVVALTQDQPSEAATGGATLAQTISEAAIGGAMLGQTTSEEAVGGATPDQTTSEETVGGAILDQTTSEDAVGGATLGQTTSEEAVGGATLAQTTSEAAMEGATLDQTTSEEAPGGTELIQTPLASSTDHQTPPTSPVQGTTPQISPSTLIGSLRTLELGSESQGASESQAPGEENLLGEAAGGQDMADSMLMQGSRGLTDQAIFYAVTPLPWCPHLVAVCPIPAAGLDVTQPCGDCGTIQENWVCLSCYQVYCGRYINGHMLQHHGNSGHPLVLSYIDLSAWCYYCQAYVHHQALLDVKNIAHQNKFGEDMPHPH

Homo sapiens = species: Homo sapiens; test: Selectivity index, ratio of IC50 for full length recombinant human C-terminal FLAG-tagged HDAC1 expressed in sf9 cells to IC50 for full length recombinant human N-terminal GST-tagged HDAC6 expressed in baculovirus infected sf9 cells
[3] = target: T3, Protein deacetylase HDAC6 (Homo sapiens) (UniProt Q9UBN7); test: Inhibition of HDAC6 in human RPMI8226 cells assessed as increase in acetylated-tubulin level at 10 uM after 24 hrs by Western blot analysis; assay type: cell-based
T3 sequence (whole entry): T2 sequence (Q9UBN7 whole entry)
How it was run: (§1)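 RPMI-8226 cells exposed to compound at 10 μM for 24 h. Acetylated histone H3 and acetylated tubulin were then detected by immunoblot with specific antibodies.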

[4] = target: Apoptosis regulator Bcl-2 (Homo sapiens, UniProt P10415); test: Inhibition of FAM-Bid peptide binding to Bcl2 (unknown origin) by fluorescence polarization assay
RPMI-8226 = test: cells; assay type: functional, cell-based; conditions: Homo sapiens, RPMI-8226, 72 h
U-266 = test: cells; assay type: functional, cell-based; conditions: Homo sapiens, U-266, 72 h
Histone deacetylase 1 [5] = target: T1, Histone deacetylase 1; test: Inhibition of HDAC1 in human RPMI8226 cells assessed as increase in acetylated-H3 level at 10 uM after 24 hrs by Western blot analysis; assay type: cell-based; how it was run: as §1

Chain of Apoptosis regulator Bcl-2 (P10415 whole entry): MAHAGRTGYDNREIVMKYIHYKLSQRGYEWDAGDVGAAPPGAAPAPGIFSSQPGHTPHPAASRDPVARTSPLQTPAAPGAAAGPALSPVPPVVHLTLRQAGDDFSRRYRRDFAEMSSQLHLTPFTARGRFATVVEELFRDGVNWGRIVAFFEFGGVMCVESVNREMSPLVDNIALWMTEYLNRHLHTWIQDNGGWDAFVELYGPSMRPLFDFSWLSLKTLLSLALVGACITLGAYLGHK
T1 sequence (Q13547 whole entry): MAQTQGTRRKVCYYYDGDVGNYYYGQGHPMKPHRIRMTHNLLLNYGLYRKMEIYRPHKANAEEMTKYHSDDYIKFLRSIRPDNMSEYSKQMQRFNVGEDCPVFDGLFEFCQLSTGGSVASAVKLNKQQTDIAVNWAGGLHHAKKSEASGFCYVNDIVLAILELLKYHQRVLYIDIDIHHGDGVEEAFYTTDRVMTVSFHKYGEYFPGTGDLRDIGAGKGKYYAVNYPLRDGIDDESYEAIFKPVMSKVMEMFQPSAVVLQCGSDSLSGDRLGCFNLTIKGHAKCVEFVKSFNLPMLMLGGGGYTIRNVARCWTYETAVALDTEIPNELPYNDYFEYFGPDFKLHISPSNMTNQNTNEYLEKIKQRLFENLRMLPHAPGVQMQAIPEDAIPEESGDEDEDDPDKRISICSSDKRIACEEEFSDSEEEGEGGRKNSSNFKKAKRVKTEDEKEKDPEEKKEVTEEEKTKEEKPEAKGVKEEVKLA

Compound | IC50 (Histone deacetylase 1 [1]) [nM] | IC50 [2] [nM] | Ratio IC50 (Homo sapiens) | inhibition [3] | IC50 [4] [nM] | IC50 (RPMI-8226) [nM] | IC50 (U-266) [nM] | inhibition (Histone deacetylase 1 [5])
CC1(C)CCC(CN2CCN(c3ccc(C(=O)NS(=O)(=O)c4ccc(NCCCCCCC(=O)NO)c([N+](=O)[O-])c4)c(Oc4cnc5[nH]ccc5c4)c3)CC2)=C(c2ccc(Cl)cc2)C1 | 665 | 28 | > 10 | Active | 240 | 300 | 9800 | 
CC1(C)CCC(CN2CCN(c3ccc(C(=O)NS(=O)(=O)c4ccc(NCC5CCOCC5)c([N+](=O)[O-])c4)c(Oc4cnc5[nH]ccc5c4)c3)CC2)=C(c2ccc(Cl)cc2)C1 [VENETOCLAX] |  |  |  |  |  | 2700 | 94000 | 
CC1(C)CCC(CN2CCN(c3ccc(C(=O)NS(=O)(=O)c4ccc(NCC(=O)NO)c([N+](=O)[O-])c4)c(Oc4cnc5[nH]ccc5c4)c3)CC2)=C(c2ccc(Cl)cc2)C1 | > 1000 | > 1000 |  |  |  |  |  | 
CC1(C)CCC(CN2CCN(c3ccc(C(=O)NS(=O)(=O)c4ccc(NCCCCC(=O)NO)c([N+](=O)[O-])c4)c(Oc4cnc5[nH]ccc5c4)c3)CC2)=C(c2ccc(Cl)cc2)C1 | > 1000 | > 1000 |  |  |  |  |  | 
CC1(C)CCC(CN2CCN(c3ccc(C(=O)NS(=O)(=O)c4ccc(NCCCC(=O)NO)c([N+](=O)[O-])c4)c(Oc4cnc5[nH]ccc5c4)c3)CC2)=C(c2ccc(Cl)cc2)C1 | > 1000 | > 1000 |  |  |  |  |  | 
O=C(CCCCCCNC(=O)c1cnc(N(c2ccccc2)c2ccccc2)nc1)NO [RICOLINOSTAT] |  |  |  |  |  | 11000 | 21200 | 
CC1(C)CCC(CN2CCN(c3ccc(C(=O)NS(=O)(=O)c4ccc(NCCCCCC(=O)NO)c([N+](=O)[O-])c4)c(Oc4cnc5[nH]ccc5c4)c3)CC2)=C(c2ccc(Cl)cc2)C1 | 847 | 28 | > 10 | Active | 230 | 300 | 27100 | 
CC1(C)CCC(CN2CCN(c3ccc(C(=O)NS(=O)(=O)c4ccc(NCCC(=O)NO)c([N+](=O)[O-])c4)c(Oc4cnc5[nH]ccc5c4)c3)CC2)=C(c2ccc(Cl)cc2)C1 | > 1000 | > 1000 |  |  |  |  |  | 
CC1(C)CCC(CN2CCN(c3ccc(C(=O)NS(=O)(=O)c4ccc(NCCCCCCCC(=O)NO)c([N+](=O)[O-])c4)c(Oc4cnc5[nH]ccc5c4)c3)CC2)=C(c2ccc(Cl)cc2)C1 | 281 | 19 | > 10 | Active | 250 | 200 | 8700 | Active

Source: ChEMBL document CHEMBL4330103, “Design, synthesis, and bioactivity evaluation of novel Bcl-2/HDAC dual-target inhibitors for the treatment of multiple myeloma” (Bioorg Med Chem Lett, 2019)
